Measurements reported in publication PMC3032042 (Chemico-biological interactions, 2010).
“Also recorded” adds a separate entry of the source. Read-outs that look alike come from different tables or passages of the source.

Key:
rSULT1A1 [1] = target: T1, rSULT1A1 (Rattus norvegicus, UniProt P17988); settings: cited from earlier work; for IC50: rSULT1A1 with all cysteines in the thiol form, 2-naphthol as the substrate; for inhibitor status with rSULT1A1: standard assay conditions, reduced rSULT1A1
T1 sequence (P17988 whole entry): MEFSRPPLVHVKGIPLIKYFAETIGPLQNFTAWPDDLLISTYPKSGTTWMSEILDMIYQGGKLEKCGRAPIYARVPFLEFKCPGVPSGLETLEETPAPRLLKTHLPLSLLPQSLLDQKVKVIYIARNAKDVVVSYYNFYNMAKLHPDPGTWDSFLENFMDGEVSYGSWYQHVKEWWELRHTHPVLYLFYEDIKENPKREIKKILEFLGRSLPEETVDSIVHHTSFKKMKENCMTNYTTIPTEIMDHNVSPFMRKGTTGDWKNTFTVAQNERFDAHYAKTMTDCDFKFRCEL

rSULT1A1-PAP complex = rSULT1A1-PAP complex (Rattus norvegicus, UniProt P17988); test: Kd of OHPCBs with the rSULT1A1-PAP complex by displacement of ANS; assay type: binding
Sequence of rSULT1A1-PAP complex (P17988 whole entry, one chain of several): as the sequence (P17988 whole entry) above
In short: (§1)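 DTT-free recombinant rat enzyme pretreated with 1 mM GSH or GSSG for 1 h at 25 °C under argon. Enzyme at 0.34 µM in 0.25 M potassium phosphate pH 7.0, held 2 min at 37 °C under argon. ANS added (10 µM final), then 0.27 mM PAP to form the complex, then titrated with test compound in ethanol. Read at ex 380/em 465 nm. Duplicates; one-site fit corrected for non-specific ANS binding.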

rSULT1A1 [2] = target: T1, rSULT1A1; test: Kd of OHPCBs with rSULT1A1 by displacement of ANS; assay type: binding
In short: as §1, with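 “Recombinant” for “DTT-free recombinant”, “enzyme (E. coli-expressed, PAP-agarose purified), DTT removed by gel filtration,” for “enzyme”, “then” for “then 0.27 mM PAP to form the complex, then”, “Fluorescence” for “Read at”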

rSULT1A1 [3] = target: T1, rSULT1A1; settings: GSSG-pretreated enzyme; cited from earlier work
rSULT1A1 [4] = target: T1, rSULT1A1; test: Binding of TNP-AMP and PAP to rSULT1A1
In short: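 Recombinant rat enzyme (expressed in E. coli BL21(DE3), purified on PAP-agarose) at 0.34 µM in potassium phosphate pH 7.0, 37 °C, in a quartz cuvette. Titrated with TNP-AMP and the fluorescence increase recorded (ex 435/em 545 nm). PAP titration then displaced TNP-AMP, and the fluorescence decrease was recorded. Kd from a single-site binding fit corrected for non-specific binding.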

rSULT1A1 [5] = target: T1, rSULT1A1; test: Sulfation of OHPCBs catalyzed by rSULT1A1; assay type: biochemical; settings: standard assay conditions (reduced enzyme)
In short: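 Rat SULT1A1 expressed in E. coli BL21(DE3) from pET-3c and purified on PAP-agarose affinity column. Reaction at 37 °C: 0.25 M potassium phosphate pH 7.0, 200 µM PAPS, 7.5 mM 2-mercaptoethanol, 10 µM test compound added in acetone (3.3% v/v final). Started with 0.75 µg enzyme, stopped with methanol after 6 min. Sulfation rate from HPLC of substrate-dependent PAP formation.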

[6] = read-out: Kd values for OHPCBs with rSULT1A1, With 0.27 mM PAP, GSH, enzyme pretreated with 1 mM GSH, pH 7.0, 37 °C
[7] = read-out: Kd values for OHPCBs with rSULT1A1, With 0.27 mM PAP, GSSG, enzyme pretreated with 1 mM GSSG, pH 7.0, 37 °C
[8] = read-out: Kd values for OHPCBs with rSULT1A1, Without PAP, GSH, enzyme pretreated with 1 mM GSH, pH 7.0, 37 °C
[9] = read-out: Kd values for OHPCBs with rSULT1A1, Without PAP, GSSG, enzyme pretreated with 1 mM GSSG, pH 7.0, 37 °C

| Molecule | IC50 (rSULT1A1 [1]) [nM] | inhibitor status with rSULT1A1 (rSULT1A1 [1]) | Kd (rSULT1A1-PAP complex; [6]) [nM] | Kd (rSULT1A1-PAP complex; [7]) [nM] | Kd (rSULT1A1 [2]; [8]) [nM] | Kd (rSULT1A1 [2]; [9]) [nM] | substrate status with GSSG-pretreated (oxidized) rSULT1A1 (rSULT1A1 [3]) | Kd (rSULT1A1 [4]; read-out: Kd of TNP-AMP binding to rSULT1A1, 0.34 µM rSULT1A1, potassium phosphate buffer pH 7.0, 37°C, fluorescence at 545 nm) [nM] | substrate status with rSULT1A1 (rSULT1A1 [5]) | Kd (rSULT1A1 [4]; Kd of PAP displacing TNP-AMP bound to rSULT1A1, 0.34 µM rSULT1A1, pH 7.0, 37°C, Figure 4B) [nM] |
| --- | --- | --- | --- | --- | --- | --- | --- | --- | --- | --- |
| Oc1ccc(-c2ccc(Cl)c(Cl)c2)c(Cl)c1 [4’-OH PCB 33] | 26000 | relatively weak inhibitors | 2000 ± 10 | 2400 ± 40 | 2000 ± 100 | 2500 ± 400 | converted from inhibitors to substrates; also recorded: substrates for oxidized rSULT1A1 | – | – | – |
| Oc1ccc(-c2cc(Cl)cc(Cl)c2)cc1Cl [4’-OH PCB 36] | – | relatively weak inhibitors | – | – | – | – | substrates for oxidized rSULT1A1 | – | – | – |
| Oc1c(Cl)cc(-c2ccccc2)cc1Cl [4-OH PCB 14] | 270 | – | 400 ± 50 | 290 ± 40 | 260 ± 30 | 220 ± 20 | converted from inhibitors to substrates | – | – | – |
| Oc1ccc(-c2ccc(Cl)cc2Cl)cc1Cl [4’-OH PCB 25] | – | the weakest inhibitor | – | – | – | – | – | – | – | – |
| 2'-(or-3')-O-(trinitrophenyl)adenosine 5'-monophosphate [TNP-AMP] | – | – | – | – | – | – | – | 6500 | – | – |
| Oc1c(Cl)cc(-c2ccccc2Cl)cc1Cl [4-OH PCB 34] | 340 | inhibitors of the enzyme | 490 | 540 ± 10 | 370 ± 10 | 230 ± 10 | non-substrates for GSSG-pretreated enzyme | – | – | – |
| Oc1ccc(Cl)cc1-c1ccc(Cl)c(Cl)c1 [6’-OH PCB 35] | – | – | 3700 ± 10 | 3600 ± 1300 | 65000 ± 32000 | 117000 ± 36000 | – | – | substrates for rSULT1A1 | – |
| Nc1ncnc2c1ncn2[C@@H]1O[C@H](COP(=O)(O)O)[C@@H](OP(=O)(O)O)[C@H]1O [PAP, Adenosine 3’,5’-diphosphate] | – | – | – | – | – | – | – | – | – | 2600 |
| Oc1ccc(-c2ccc(Cl)c(Cl)c2)cc1 [4’-OH PCB 12] | – | – | 3100 ± 10 | 4600 ± 1200 | 4000 ± 800 | 2500 ± 700 | – | – | substrates for rSULT1A1 | – |
| Oc1ccc(-c2ccc(Cl)c(Cl)c2)cc1Cl [4’-OH PCB 35] | – | – | 1600 ± 100 | 1700 ± 100 | 3600 ± 900 | 1600 ± 400 | – | – | substrates for rSULT1A1; also recorded: the weakest substrate | – |
| Oc1ccc(-c2cc(Cl)ccc2Cl)cc1 [4’-OH PCB 9] | – | – | 3100 ± 1500 | 3300 ± 100 | 12000 ± 4000 | 7100 ± 1300 | – | – | substrates for rSULT1A1 | – |
| Oc1c(Cl)cc(-c2ccc(Cl)cc2Cl)cc1Cl [4’-OH PCB 68] | 850 | inhibitors of the enzyme | 470 ± 20 | 400 ± 40 | 670 ± 100 | 530 ± 100 | non-substrates for GSSG-pretreated enzyme | – | – | – |
| Oc1ccc(-c2ccccc2Cl)cc1Cl [4’-OH PCB 6] | 23000 | – | 880 ± 30 | 720 ± 10 | 660 ± 200 | 500 ± 100 | converted from inhibitors to substrates | – | – | – |
